≈ marks a conversion by molar mass, not a printed value. One block for each molecule: values may come before it.
Columns and labels:
[1] = target: T1, Potassium voltage-gated channel subfamily A member 5 (Homo sapiens, UniProt P22460); assay: Inhibition of Kv1.5 channel mediated delayed rectifier potassium current at 1 uM by patch-clamp technique
[2] = target: T1, Potassium voltage-gated channel subfamily A member 5; assay: Inhibition of Kv1.5 channel mediated delayed rectifier potassium current by patch-clamp technique
[3] = Aqueous solubility of the compound; assay type: physicochemical; conditions: buffer
Summary of the method: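 Crystalline solid; shake-flask method in 50 mM phosphate-buffered saline, pH 6.8; dissolved compound quantified by LC/MS/MS.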

Rattus norvegicus [4] = species on record: Rattus norvegicus; assay: Inhibition of rat calcium channel GH3 at 10 uM
[5] = Oral bioavailability in dog at 20 umol/kg; assay type: ADME, organism-based, Canis lupus familiaris; conditions: in vivo
[6] = Half life in intra arterial infusion dosed dog at 10 umol/kg; assay type: ADME, organism-based, Canis lupus familiaris; conditions: in vivo
[7] = Clearance in rat at 20 umol/kg, po; assay type: ADME, organism-based; conditions: in vivo
Rattus norvegicus [8] = assay: Volume of distribution in rat at 20 umol/kg, po; assay type: ADME, organism-based; conditions: in vivo
[9] = Half life in intra arterial infusion dosed rat at 10 umol/kg; assay type: ADME, organism-based; conditions: in vivo
[10] = Oral bioavailability in rat at 20 umol/kg; assay type: ADME, organism-based; conditions: in vivo
[11] = Clearance in dog at 20 umol/kg, po; assay type: ADME, organism-based, Canis lupus familiaris; conditions: in vivo
[12] = target: SCN5A (sodium channel protein type 5 subunit alpha) (Homo sapiens, UniProt Q14524); assay: Inhibition of human SCN5A channel at 10 uM
SCN5A (sodium channel protein type 5 subunit alpha), sequence (Q14524 whole entry): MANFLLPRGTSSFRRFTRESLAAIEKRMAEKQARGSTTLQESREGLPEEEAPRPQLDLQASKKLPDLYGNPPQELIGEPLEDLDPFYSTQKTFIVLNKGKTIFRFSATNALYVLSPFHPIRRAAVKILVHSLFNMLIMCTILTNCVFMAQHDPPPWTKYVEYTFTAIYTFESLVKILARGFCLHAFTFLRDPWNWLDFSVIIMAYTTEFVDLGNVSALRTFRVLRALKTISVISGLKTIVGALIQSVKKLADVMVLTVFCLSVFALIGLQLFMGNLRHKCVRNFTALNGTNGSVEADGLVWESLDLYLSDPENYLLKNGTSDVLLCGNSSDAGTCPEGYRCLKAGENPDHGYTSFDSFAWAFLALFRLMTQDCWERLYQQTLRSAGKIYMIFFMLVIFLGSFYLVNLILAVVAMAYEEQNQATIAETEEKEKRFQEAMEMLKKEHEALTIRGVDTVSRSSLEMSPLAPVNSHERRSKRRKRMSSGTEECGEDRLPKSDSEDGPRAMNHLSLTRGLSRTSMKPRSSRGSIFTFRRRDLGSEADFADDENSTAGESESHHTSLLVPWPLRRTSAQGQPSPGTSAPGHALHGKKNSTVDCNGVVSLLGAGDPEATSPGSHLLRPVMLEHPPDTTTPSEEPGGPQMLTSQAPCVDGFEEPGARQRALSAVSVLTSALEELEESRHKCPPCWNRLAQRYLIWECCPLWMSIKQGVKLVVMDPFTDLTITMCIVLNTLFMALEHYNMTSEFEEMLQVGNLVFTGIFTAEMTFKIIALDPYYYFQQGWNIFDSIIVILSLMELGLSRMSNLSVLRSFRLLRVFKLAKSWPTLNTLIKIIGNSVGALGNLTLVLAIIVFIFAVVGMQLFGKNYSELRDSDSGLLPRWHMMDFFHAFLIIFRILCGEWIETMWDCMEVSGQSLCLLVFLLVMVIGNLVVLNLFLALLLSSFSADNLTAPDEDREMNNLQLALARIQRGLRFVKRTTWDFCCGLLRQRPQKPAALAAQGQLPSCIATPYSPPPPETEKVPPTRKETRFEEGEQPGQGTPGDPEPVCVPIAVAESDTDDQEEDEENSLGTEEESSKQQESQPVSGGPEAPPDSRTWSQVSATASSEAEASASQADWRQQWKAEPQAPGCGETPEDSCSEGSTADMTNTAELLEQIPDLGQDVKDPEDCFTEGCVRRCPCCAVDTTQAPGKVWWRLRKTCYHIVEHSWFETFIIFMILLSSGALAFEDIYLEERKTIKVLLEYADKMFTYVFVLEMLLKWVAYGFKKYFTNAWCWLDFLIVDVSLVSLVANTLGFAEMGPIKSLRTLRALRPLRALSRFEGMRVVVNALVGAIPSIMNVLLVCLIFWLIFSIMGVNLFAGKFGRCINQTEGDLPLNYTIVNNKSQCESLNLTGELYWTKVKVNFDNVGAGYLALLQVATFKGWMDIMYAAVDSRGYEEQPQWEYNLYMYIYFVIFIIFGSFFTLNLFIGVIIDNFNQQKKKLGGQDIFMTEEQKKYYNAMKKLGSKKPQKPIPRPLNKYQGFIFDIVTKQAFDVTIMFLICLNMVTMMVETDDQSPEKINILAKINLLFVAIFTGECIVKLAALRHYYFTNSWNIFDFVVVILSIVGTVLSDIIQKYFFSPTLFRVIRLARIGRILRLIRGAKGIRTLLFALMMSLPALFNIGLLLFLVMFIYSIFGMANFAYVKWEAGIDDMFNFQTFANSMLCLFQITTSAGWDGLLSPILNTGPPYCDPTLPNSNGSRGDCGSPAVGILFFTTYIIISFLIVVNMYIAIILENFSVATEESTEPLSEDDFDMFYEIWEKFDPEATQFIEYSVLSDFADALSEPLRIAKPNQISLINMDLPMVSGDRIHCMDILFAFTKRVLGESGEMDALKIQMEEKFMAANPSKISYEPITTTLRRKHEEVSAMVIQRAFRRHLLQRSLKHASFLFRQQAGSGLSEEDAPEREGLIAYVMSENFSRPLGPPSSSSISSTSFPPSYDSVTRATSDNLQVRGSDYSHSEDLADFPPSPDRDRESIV

Canis familiaris = assay: Volume of distribution in dog at 20 umol/kg, po; assay type: ADME, organism-based, Canis lupus familiaris; conditions: in vivo
hERG (KCNH2) = hERG (KCNH2) (Homo sapiens, UniProt Q12809); assay: Inhibition of hERG at 10 uM; assay type: toxicity
hERG (KCNH2), sequence (Q12809 whole entry): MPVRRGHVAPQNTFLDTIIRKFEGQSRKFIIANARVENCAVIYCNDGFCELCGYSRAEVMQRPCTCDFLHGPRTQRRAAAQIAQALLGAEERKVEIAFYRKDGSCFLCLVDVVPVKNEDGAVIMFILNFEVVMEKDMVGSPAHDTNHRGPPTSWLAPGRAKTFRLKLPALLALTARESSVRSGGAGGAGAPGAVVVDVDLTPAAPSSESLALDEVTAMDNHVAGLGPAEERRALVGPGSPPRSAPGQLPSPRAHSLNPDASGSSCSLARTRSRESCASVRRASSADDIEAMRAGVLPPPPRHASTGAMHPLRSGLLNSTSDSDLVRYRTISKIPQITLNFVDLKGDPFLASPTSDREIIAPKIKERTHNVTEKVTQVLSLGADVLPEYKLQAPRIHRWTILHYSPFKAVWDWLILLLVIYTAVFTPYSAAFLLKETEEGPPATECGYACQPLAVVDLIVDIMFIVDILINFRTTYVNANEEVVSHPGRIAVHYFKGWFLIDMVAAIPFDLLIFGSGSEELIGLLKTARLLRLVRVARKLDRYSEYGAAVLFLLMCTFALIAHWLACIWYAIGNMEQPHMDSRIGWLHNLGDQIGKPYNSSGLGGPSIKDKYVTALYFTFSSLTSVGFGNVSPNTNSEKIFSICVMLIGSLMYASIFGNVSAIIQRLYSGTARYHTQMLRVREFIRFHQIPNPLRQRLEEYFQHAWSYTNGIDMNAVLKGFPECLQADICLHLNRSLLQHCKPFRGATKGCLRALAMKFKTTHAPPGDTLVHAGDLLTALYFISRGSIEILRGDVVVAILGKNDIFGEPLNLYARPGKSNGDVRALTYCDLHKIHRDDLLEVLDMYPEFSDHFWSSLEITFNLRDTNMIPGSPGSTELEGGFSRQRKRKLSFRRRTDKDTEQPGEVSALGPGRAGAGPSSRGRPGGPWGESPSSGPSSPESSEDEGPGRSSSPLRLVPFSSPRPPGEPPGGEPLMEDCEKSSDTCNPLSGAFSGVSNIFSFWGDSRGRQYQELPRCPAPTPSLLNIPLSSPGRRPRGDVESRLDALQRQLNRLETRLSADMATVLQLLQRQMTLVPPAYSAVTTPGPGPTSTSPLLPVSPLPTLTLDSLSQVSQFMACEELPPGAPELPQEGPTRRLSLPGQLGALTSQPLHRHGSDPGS

T1 sequence (P22460 whole entry): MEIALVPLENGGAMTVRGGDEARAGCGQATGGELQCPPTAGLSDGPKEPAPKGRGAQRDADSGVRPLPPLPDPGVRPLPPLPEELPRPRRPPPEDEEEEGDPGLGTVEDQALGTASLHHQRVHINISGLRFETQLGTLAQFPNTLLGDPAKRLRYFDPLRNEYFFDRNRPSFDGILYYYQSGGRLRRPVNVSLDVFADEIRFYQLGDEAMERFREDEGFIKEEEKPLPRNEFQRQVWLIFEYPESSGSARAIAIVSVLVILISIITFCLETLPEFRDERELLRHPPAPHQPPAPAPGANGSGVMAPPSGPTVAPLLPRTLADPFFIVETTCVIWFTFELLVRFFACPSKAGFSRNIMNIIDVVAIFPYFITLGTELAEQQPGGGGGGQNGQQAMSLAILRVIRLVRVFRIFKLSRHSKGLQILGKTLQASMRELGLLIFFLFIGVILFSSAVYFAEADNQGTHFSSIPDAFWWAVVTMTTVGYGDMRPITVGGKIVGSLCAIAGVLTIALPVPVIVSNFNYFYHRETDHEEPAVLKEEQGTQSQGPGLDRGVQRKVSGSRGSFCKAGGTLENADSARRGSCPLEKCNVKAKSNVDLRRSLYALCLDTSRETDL

inhibition [1]: 3%
SMILES: CCc1ccc(S(=O)(=O)N[C@@H]2c3ccccc3C[C@H]2O)cc1 (racemic)

IC50 [2]: 880 nM
SMILES: CCc1ccc(S(=O)(=O)N[C@@H]2c3c(cccc3NC(=O)c3cccc(OC)c3)C[C@H]2O)cc1 (racemic)

IC50 [2]: 440 nM
SMILES: CCc1ccc(S(=O)(=O)N[C@@H]2c3cc(NC(=O)c4cccc(OC)c4)ccc3CC[C@H]2O)cc1 (racemic)

inhibition [1]: 17%
SMILES: CCc1ccc(S(=O)(=O)N[C@@H]2c3cccc(NC(=O)c4cccc(OC)c4)c3C[C@H]2O)cc1 (racemic)

solubility [3]: 2.9 µg/mL (≈ 6.22 µM) | IC50 [2]: 160 nM
SMILES: CCc1ccc(S(=O)(=O)N[C@@H]2c3cc(NC(=O)c4cccc(OC)c4)ccc3C[C@H]2O)cc1 (racemic)

inhibition [1]: 2%
SMILES: CCc1ccc(S(=O)(=O)N[C@@H]2c3cc(N)ccc3C[C@H]2O)cc1 (racemic)

inhibition (Rattus norvegicus [4]): 27%
SMILES: CCc1ccc(S(=O)(=O)N[C@@H]2c3cc(NC(=O)c4cccc(OC)c4)ccc3C[C@H]2O)cc1 [listing 1 of 2 here]

IC50 [2]: 300 nM
SMILES: CCc1ccc(S(=O)(=O)N[C@@H]2c3cc(NC(=O)c4cccc(OC)c4)ccc3C[C@@H]2O)cc1 (racemic)

solubility ([3]; read-out: Solubility): < 0.1 µg/mL | IC50 [2]: 150 nM
SMILES: CCc1ccc(S(=O)(=O)NC2CCc3ccc(NC(=O)c4cccc(OC)c4)cc32)cc1 (racemic)

inhibition [1]: 24%
SMILES: CCc1ccc(S(=O)(=O)N[C@@H]2c3ccc(NC(=O)c4cccc(OC)c4)cc3C[C@H]2O)cc1 (racemic)

solubility ([3]; read-out: Solubility): 0.8 µg/mL (≈ 1.88 µM) | IC50 [2]: 240 nM
SMILES: CCc1ccc(S(=O)(=O)NCc2cccc(NC(=O)c3cccc(OC)c3)c2)cc1

IC50 [2]: 760 nM
SMILES: CCc1ccc(S(=O)(=O)N[C@H]2c3cc(NC(=O)c4cccc(OC)c4)ccc3C[C@@H]2O)cc1

IC50 [2]: 200 nM
SMILES: CCc1ccc(S(=O)(=O)N[C@@H]2c3cc(NC(=O)c4cccc(OC)c4)ccc3CCC[C@H]2O)cc1 (racemic)

bioavailability [5]: 5% | half-life [6]: 90 min | CL/F [7]: 200 mL/min/kg | Vd (Rattus norvegicus [8]): 4 L/kg | half-life [9]: 24 min | bioavailability [10]: 1% | CL/F [11]: 12 mL/min/kg | Vd (Canis familiaris): 1.4 L/kg | solubility [3]: 1.3 µg/mL (≈ 2.79 µM) | IC50 [2]: 33 nM
SMILES: CCc1ccc(S(=O)(=O)N[C@@H]2c3cc(NC(=O)c4cccc(OC)c4)ccc3C[C@H]2O)cc1 [listing 2 of 2 here]
inhibition at 10 µM [12]: 15% | inhibition at 10 µM (hERG (KCNH2)): 37%
